What was measured:
Format in all cases: functional
[1] = test system: Staphylococcus epidermidis; experiment: Antibacterial activity was determined against Staphylococcus epidermidis ATCC 12228 (Gram-positive)
In short: (§1)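 2-fold agar dilution on Müller-Hinton agar. Overnight broth cultures were diluted to about 10^6 CFU/mL, and 10^4 CFU/spot was applied to plates with graded drug concentrations. Plates were incubated 18 h at 37 °C.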

Klebsiella pneumoniae = experiment: Antibacterial activity was determined against Klebsiella pneumoniae NCTC 9632 (Gram-negative); in short: as §1
Staphylococcus aureus [2] = experiment: Antibacterial activity was determined against Staphylococcus aureus FDA 209P (Gram-positive); in short: as §1
Serratia marcescens = experiment: Antibacterial activity was determined against Serratia marcescens ATCC 12648 (Gram-negative); in short: as §1
Escherichia coli = experiment: Antibacterial activity was determined against Escherichia coli NIHJ JC-2 (Gram-negative); in short: as §1
Enterococcus faecalis = experiment: Antibacterial activity was determined against Enterococcus faecalis ATCC 21212 (Gram-positive); in short: as §1
Staphylococcus aureus [3] = experiment: Antibacterial activity was determined against Methicillin-resistant Staphylococcus aureus (MRSA) 5038 (Gram-positive)
Pseudomonas aeruginosa = experiment: Antibacterial activity was determined against Pseudomonas aeruginosa ATCC 10145 (Gram-negative); in short: as §1

SMILES	MIC [1] [µg/mL]	MIC (Klebsiella pneumoniae) [µg/mL]	MIC (Staphylococcus aureus [2]) [µg/mL]	MIC (Serratia marcescens) [µg/mL]	MIC (Escherichia coli) [µg/mL]	MIC (Enterococcus faecalis) [µg/mL]	MIC (Staphylococcus aureus [3]) [µg/mL]	MIC (Pseudomonas aeruginosa) [µg/mL]
CC(C)(C)NC(=O)C[n+]1ccc(SCC2=C(C(=O)O)N3C(=O)[C@@H](NC(=O)/C(=N\OC4CCCC4)c4csc(N)n4)[C@H]3CO2)cc1.O=S(=O)([O-])O	0.39	1.56	0.2	3.13	1.56	1.56	12.5	25
Nc1nc(/C(=N/OC2CCCC2)C(=O)N[C@@H]2C(=O)N3C(C(=O)O)=C(CSc4cc[n+](CC(=O)N5CCC(O)CC5)cc4)OC[C@H]23)cs1.O=S(=O)([O-])O	0.39	0.78	0.2	3.13	1.56	3.13	25	12.5
C#CC[n+]1ccc(SCC2=C(C(=O)O)N3C(=O)[C@@H](NC(=O)/C(=N\OC4CCCC4)c4csc(N)n4)[C@H]3CO2)cc1.O=S(=O)([O-])O	0.1	0.39	0.2	1.56	0.39	1.56	6.25	6.25
Nc1nc(/C(=N/OC2CCCC2)C(=O)N[C@@H]2C(=O)N3C(C(=O)O)=C(CSc4cc[n+](CC(=O)N5CCOCC5)cc4)OC[C@H]23)cs1.O=S(=O)([O-])O	0.2	0.78	0.2	1.56	0.78	1.56	12.5	6.25
CC(C)=CC[n+]1ccc(SCC2=C(C(=O)O)N3C(=O)[C@@H](NC(=O)/C(=N\OC4CCCC4)c4csc(N)n4)[C@H]3CO2)cc1.O=S(=O)([O-])O	0.2	0.78	0.2	1.56	0.78	1.56	12.5	12.5
CN(C)C(=O)C[n+]1ccc(SCC2=C(C(=O)O)N3C(=O)[C@@H](NC(=O)/C(=N\OC4CCCC4)c4csc(N)n4)[C@H]3CO2)cc1.O=S(=O)([O-])O	0.39	0.78	0.2	1.56	0.78	1.56	12.5	12.5
C=CC[n+]1ccc(SCC2=C(C(=O)O)N3C(=O)[C@@H](NC(=O)/C(=N\OC4CCCC4)c4csc(N)n4)[C@H]3CO2)cc1.O=S(=O)([O-])O	0.05	0.39	0.1	1.56	0.39	0.78	6.25	6.25
N#CC[n+]1ccc(SCC2=C(C(=O)O)N3C(=O)[C@@H](NC(=O)/C(=N\OC4CCCC4)c4csc(N)n4)[C@H]3CO2)cc1.O=S(=O)([O-])O	0.2	0.39	0.2	1.56	0.39	1.56	12.5	6.25
Nc1nc(/C(=N/OC2CCCC2)C(=O)N[C@@H]2C(=O)N3C(C(=O)O)=C(CSc4cc[n+](CC(=O)c5ccccc5)cc4)OC[C@H]23)cs1.O=S(=O)([O-])O	0.39	1.56	0.2	3.13	1.56	1.56	12.5	25
CC(C)(C)C(=O)C[n+]1ccc(SCC2=C(C(=O)O)N3C(=O)[C@@H](NC(=O)/C(=N\OC4CCCC4)c4csc(N)n4)[C@H]3CO2)cc1.O=S(=O)([O-])O	0.39	1.56	0.2	3.13	1.56	1.56	6.25	25
NC(=O)C[n+]1ccc(SCC2=C(C(=O)O)N3C(=O)[C@@H](NC(=O)/C(=N\OC4CCCC4)c4csc(N)n4)[C@H]3CO2)cc1.O=S(=O)([O-])O	0.05	0.2	0.1	1.56	0.2	1.56	6.25	3.13

Source: ChEMBL document CHEMBL1128396, “Synthesis and biological evaluation of a series of new parenteral optically active 3-[[(N-alkylpyridinium-4'-yl)thio]methyl]-2-oxaisocephems” (1995)
